ChEMBL document CHEMBL5712079, “The H3K27me3-demethylase KDM6A is suppressed in breast cancer stem-like cells, and enables the resolution of bivalency during the mesenchymal-epithelial transition” (Oncotarget, 2017)
Active and inactive are the calls of the source.

Columns and labels:
Assay type in all cases: cell-based
[1] = molecular target: Lysine-specific demethylase 6A (Homo sapiens) (UniProt O15550); test: Inhibition of KDM6A in human MCF-10A cell assessed as FZD8 gene expression at 50 nM by qRT-PCR analysis
Procedure, shortened: (§1)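 MCF10A monolayers were exposed to TGFB at 2.5 ng/ml for 6 days to induce EMT, then cultured without TGFB for 10 days (MET) with compound at 50 nM or DMSO vehicle. Vehicle-only and TGFB-only arms served as references. RNA was analysed by qRT-PCR, normalised to GAPDH by 2^-ΔΔCt, and run in triplicate (mean ± SD). Significance was by unpaired t-tests with Holm-Sidak correction.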

[2] = molecular target: Lysine-specific demethylase 6A (Homo sapiens) (UniProt O15550); test: Inhibition of KDM6A in human MCF-10A cell assessed as PUS3 gene expression at 50 nM by qRT-PCR analysis; procedure, shortened: as §1
[3] = molecular target: Lysine-specific demethylase 6A (Homo sapiens) (UniProt O15550); test: Inhibition of KDM6A in human MCF-10A cell assessed as H2AFY2 gene expression at 50 nM by qRT-PCR analysis; procedure, shortened: as §1
[4] = molecular target: Lysine-specific demethylase 6A (Homo sapiens) (UniProt O15550); test: Inhibition of KDM6A in human MCF-10A cell assessed as LRRC8D gene expression at 50 nM by qRT-PCR analysis; procedure, shortened: as §1
[5] = molecular target: Lysine-specific demethylase 6A (Homo sapiens) (UniProt O15550); test: Inhibition of KDM6A in human MCF-10A cell assessed as FAM60A gene expression at 50 nM by qRT-PCR analysis; procedure, shortened: as §1
[6] = molecular target: Lysine-specific demethylase 6A (Homo sapiens) (UniProt O15550); test: Inhibition of KDM6A in human MCF-10A cell assessed as ILKAP gene expression at 50 nM by qRT-PCR analysis; procedure, shortened: as §1
[7] = molecular target: Lysine-specific demethylase 6A (Homo sapiens) (UniProt O15550); test: Inhibition of KDM6A in human MCF-10A cell assessed as C60ORF14 gene expression at 50 nM by qRT-PCR analysis; procedure, shortened: as §1
[8] = molecular target: Lysine-specific demethylase 6A (Homo sapiens) (UniProt O15550); test: Inhibition of KDM6A in human MCF-10A cell assessed as PKP2 gene expression at 50 nM by qRT-PCR analysis; procedure, shortened: as §1
[9] = molecular target: Lysine-specific demethylase 6A (Homo sapiens) (UniProt O15550); test: Inhibition of KDM6A in human MCF-10A cell assessed as THOC6 gene expression at 50 nM by qRT-PCR analysis; procedure, shortened: as §1
[10] = molecular target: Lysine-specific demethylase 6A (Homo sapiens) (UniProt O15550); test: Inhibition of KDM6A in human MCF-10A cell assessed as MAP3K9 gene expression at 50 nM by qRT-PCR analysis; procedure, shortened: as §1
[11] = molecular target: Lysine-specific demethylase 6A (Homo sapiens) (UniProt O15550); test: Inhibition of KDM6A in human MCF-10A cell assessed as ZNF232 gene expression at 50 nM by qRT-PCR analysis; procedure, shortened: as §1
[12] = molecular target: Lysine-specific demethylase 6A (Homo sapiens) (UniProt O15550); test: Inhibition of KDM6A in human MCF-10A cell assessed as vimentin expression at 50 nM by immunostaining analysis
Procedure, shortened: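 MCF10A cells received TGFB (2.5 ng/ml; vehicle was 4 mM HCl with 0.1% BSA) to induce EMT, then TGFB was withdrawn in the presence of compound (50 nM) or DMSO. Cells were fixed and immunostained for vimentin and imaged by inverted fluorescence microscopy.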

[13] = molecular target: Lysine-specific demethylase 6A (Homo sapiens) (UniProt O15550); test: Inhibition of KDM6A in human MCF-10A cell assessed as FAM117A gene expression at 50 nM by qRT-PCR analysis; procedure, shortened: as §1
[14] = molecular target: Lysine-specific demethylase 6A (Homo sapiens) (UniProt O15550); test: Inhibition of KDM6A in human MCF-10A cell assessed as MED30 gene expression at 50 nM by qRT-PCR analysis; procedure, shortened: as §1
[15] = molecular target: Lysine-specific demethylase 6A (Homo sapiens) (UniProt O15550); test: Inhibition of KDM6A in human MCF-10A cell assessed as CBX4 gene expression at 50 nM by qRT-PCR analysis; procedure, shortened: as §1
[16] = molecular target: Lysine-specific demethylase 6A (Homo sapiens) (UniProt O15550); test: Inhibition of KDM6A in human MCF-10A cell assessed as COBLL1 gene expression at 50 nM by qRT-PCR analysis; procedure, shortened: as §1
[17] = molecular target: Lysine-specific demethylase 6A (Homo sapiens) (UniProt O15550); test: Inhibition of KDM6A in human MCF-10A cell assessed as CDK4 gene expression at 50 nM by qRT-PCR analysis; procedure, shortened: as §1
[18] = molecular target: Lysine-specific demethylase 6A (Homo sapiens) (UniProt O15550); test: Inhibition of KDM6A in human MCF-10A cell assessed as CCNA1 gene expression at 50 nM by qRT-PCR analysis; procedure, shortened: as §1

Measured: inhibition

Sequence of Lysine-specific demethylase 6A (Homo sapiens) (O15550 whole entry): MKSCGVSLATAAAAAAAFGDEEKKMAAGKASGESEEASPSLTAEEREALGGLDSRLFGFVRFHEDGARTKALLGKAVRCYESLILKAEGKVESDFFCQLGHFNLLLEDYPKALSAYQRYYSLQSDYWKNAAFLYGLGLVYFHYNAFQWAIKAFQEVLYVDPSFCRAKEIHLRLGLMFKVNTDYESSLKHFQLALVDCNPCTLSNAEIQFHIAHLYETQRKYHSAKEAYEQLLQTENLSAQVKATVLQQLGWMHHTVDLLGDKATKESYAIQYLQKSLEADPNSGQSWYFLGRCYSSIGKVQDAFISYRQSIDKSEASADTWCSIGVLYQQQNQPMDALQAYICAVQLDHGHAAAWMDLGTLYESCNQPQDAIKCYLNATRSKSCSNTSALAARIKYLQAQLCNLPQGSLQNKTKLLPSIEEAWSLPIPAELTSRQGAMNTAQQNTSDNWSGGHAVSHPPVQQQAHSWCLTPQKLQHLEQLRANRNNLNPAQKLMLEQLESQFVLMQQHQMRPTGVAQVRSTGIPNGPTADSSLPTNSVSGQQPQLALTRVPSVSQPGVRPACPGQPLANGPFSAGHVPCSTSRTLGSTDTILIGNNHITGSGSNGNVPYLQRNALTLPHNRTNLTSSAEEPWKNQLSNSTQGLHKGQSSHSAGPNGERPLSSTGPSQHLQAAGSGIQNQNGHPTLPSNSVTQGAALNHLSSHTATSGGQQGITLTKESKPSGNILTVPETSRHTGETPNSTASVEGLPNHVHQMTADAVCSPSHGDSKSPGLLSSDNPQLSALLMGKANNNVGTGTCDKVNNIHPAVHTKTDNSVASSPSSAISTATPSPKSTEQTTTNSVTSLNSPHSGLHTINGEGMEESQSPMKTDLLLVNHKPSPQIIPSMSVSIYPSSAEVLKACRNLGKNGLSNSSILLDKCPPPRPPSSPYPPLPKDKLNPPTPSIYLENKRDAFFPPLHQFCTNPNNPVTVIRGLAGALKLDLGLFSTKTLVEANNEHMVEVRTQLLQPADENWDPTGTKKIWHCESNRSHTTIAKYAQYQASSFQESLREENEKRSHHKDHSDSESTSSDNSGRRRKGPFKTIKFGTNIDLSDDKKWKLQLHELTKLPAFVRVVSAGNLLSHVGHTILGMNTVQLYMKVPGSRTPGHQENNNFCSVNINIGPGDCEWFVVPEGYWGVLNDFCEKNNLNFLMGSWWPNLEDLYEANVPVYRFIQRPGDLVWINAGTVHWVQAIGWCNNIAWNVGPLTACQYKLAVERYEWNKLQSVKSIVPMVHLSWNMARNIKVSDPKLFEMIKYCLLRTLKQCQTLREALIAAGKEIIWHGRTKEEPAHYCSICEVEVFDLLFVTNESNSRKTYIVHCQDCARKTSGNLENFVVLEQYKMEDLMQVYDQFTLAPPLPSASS

CCOC(=O)CCNc1cc(N2CCc3ccccc3CC2)nc(-c2ccccn2)n1
active: all assays above
